ChEMBL document CHEMBL2412970, “Synthesis and anticancer activity of 2,4-disubstituted furo[3,2-b]indole derivatives” (Eur J Med Chem, 2013)
Calls of active or inactive are those of the source. The rule behind the calls is not given here.

Assays:
A498 [1] = experiment: Cytotoxicity against human A498 cells assessed as reduction in cell viability at 0.5 uM after 48 hrs by MTT assay relative to control; format: functional
Mus musculus = experiment: Toxicity in BALB/cAnN.Cg-Foxn1nu/CrlNarl nude mouse assessed as change in body weight at 30 to 60 mg/kg/day, ip qd administered 5 times a week for 28 days measured every 7 days; format: organism-based; design: route intraperitoneal; details: in vivo
How it was run: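 Male nude mice, 18–20 g, 4–6 weeks old, carried subcutaneous A498 xenografts (2 × 10⁶ cells in 0.1 mL PBS). Once nodules reached 100 mm³, mice were randomized, eight per group. They received ip 30 or 60 mg/kg 5 times weekly for 4 weeks, with body weight and tumor size recorded every 7 days over 28 days.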

SF-268 = experiment: Cytotoxicity against human SF268 cells after 48 hrs by sulforhodamine B assay; format: functional; details: SF-268, 48 h
A498 [2] = experiment: Cell cycle arrest in human A498 cells assessed as accumulation at G2/M phase at 0.5 uM after 48 hrs by propidium iodide staining-based flow cytometry (reference value: 5.39 +/- 0.01%); format: functional
HL-60 = experiment: Cytotoxicity against human HL60 cells after 48 hrs by MTT assay; format: functional, cell-based; details: HL-60, 48 h
How it was run: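 Cells were treated with a range of concentrations for 48 h. Viability was read by MTT: formazan was dissolved in DMSO and absorbance read at 570 nm. Untreated or 0.1% DMSO cells served as control. Data are mean from three independent experiments. HL-60, H460 and COLO 205 were kept in RPMI-1640 with 10% FBS and penicillin/streptomycin.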

A498 [3] = experiment: Cell cycle arrest in human A498 cells assessed as accumulation at S phase at 0.5 uM after 48 hrs by propidium iodide staining-based flow cytometry (reference value: 15.92 +/- 0.03%); format: functional
A498 [4] = experiment: Induction of apoptosis in human A498 cells assessed as late apoptotic cells at 0.5 uM after 36 hrs by AnnexinV/FITC-propidium iodide staining-based flow cytometry (reference value: 9.6%); format: functional
How it was run: (§1)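 Flow cytometry with annexin V-FITC/PI double labeling of A498 cells treated for 12, 24, 36 or 48 h; untreated cells served as the 0 h control. Stained in binding buffer for 15 min at room temperature in the dark, with more binding buffer added just before analysis. Annexin V+/PI− (Q4) counted as early apoptotic and annexin V+/PI+ (Q2) as late apoptotic.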

TK-10 = experiment: Cytotoxicity against human TK10 cells after 48 hrs by sulforhodamine B assay; format: functional; details: TK-10, 48 h
SR = experiment: Cytotoxicity against human SR cells after 48 hrs by sulforhodamine B assay; format: functional
HCT-116 = experiment: Cytotoxicity against human HCT116 cells after 48 hrs by sulforhodamine B assay; format: functional; details: HCT-116, 48 h
[5] = Cytotoxicity against human Hep3B cells after 48 hrs by MTT assay; format: functional, cell-based, Hep 3B2
A498 [6] = experiment: Cytotoxicity against human A498 cells assessed as reduction in cell viability at 0.25 uM after 48 hrs by MTT assay relative to control; format: functional
Hs-578T = experiment: Cytotoxicity against human Hs578T cells after 48 hrs by sulforhodamine B assay; format: functional
RXF 393 = experiment: Cytotoxicity against human RXF393 cells after 48 hrs by sulforhodamine B assay; format: functional; details: RXF 393, 48 h
A498 [7] = experiment: Cytotoxicity against human A498 cells assessed as reduction in cell viability at 1 uM after 48 hrs by MTT assay relative to control; format: functional
NCI-H522 = experiment: Cytotoxicity against human NCI-H522 cells after 48 hrs by sulforhodamine B assay; format: functional; details: NCI-H522, 48 h
HCC 2998 = experiment: Cytotoxicity against human HCC2998 cells after 48 hrs by sulforhodamine B assay; format: functional; details: HCC 2998, 48 h
A498 [8] = experiment: Induction of apoptosis in human A498 cells assessed as late apoptotic cells at 0.5 uM after 48 hrs by AnnexinV/FITC-propidium iodide staining-based flow cytometry (reference value: 9.6%); format: functional; how it was run: as §1
Malme-3M = experiment: Cytotoxicity against human MALME-3M cells after 48 hrs by sulforhodamine B assay; format: functional
Detroit 551 = experiment: Cytotoxicity against human Detroit 551 cells after 48 hrs by MTT assay; format: cell-based; details: Detroit 551, 48 h
DU-145 = experiment: Cytotoxicity against human DU145 cells after 48 hrs by sulforhodamine B assay; format: functional; details: DU-145, 48 h
A498 [9] = experiment: Cytotoxicity against human A498 cells assessed as cell shrinkage at 0.5 uM after 24 hrs by phase contrast microscopy; format: functional, cell-based
How it was run: (§2)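 A498 cells were plated at 5 × 10⁵ per well and exposed to 0.5 µM for 24 h. Cell rounding and shrinkage were scored by microscopy against untreated control cells.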

A498 [10] = experiment: Induction of apoptosis in human A498 cells assessed as reduction in mitochondrial membrane potential at 0.5 uM after 12 to 48 hrs by JC-1 staining-based flow cytometry; format: functional, cell-based
How it was run: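 A498 cells at 1 × 10⁶ cells/mL, untreated or treated for 12–48 h, were stained with JC-1 working solution for 10–15 min and analysed by flow cytometry. High-potential cells show intense red JC-1 aggregate fluorescence; loss of potential is scored as the population with reduced red fluorescence.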

MOLT-4 = experiment: Cytotoxicity against human MOLT4 cells after 48 hrs by sulforhodamine B assay; format: functional; details: MOLT-4, 48 h
A498 [11] = experiment: Cytotoxicity against human A498 cells assessed as cell rounding at 0.5 uM after 24 hrs by phase contrast microscopy; format: functional, cell-based; how it was run: as §2
HL-60(TB) = experiment: Cytotoxicity against human HL-60(TB) cells after 48 hrs by sulforhodamine B assay; format: functional; details: HL-60, 48 h
BT-549 = experiment: Cytotoxicity against human BT549 cells after 48 hrs by sulforhodamine B assay; format: functional; details: BT-549, 48 h
SNB-75 = experiment: Cytotoxicity against human SNB75 cells after 48 hrs by sulforhodamine B assay; format: functional; details: SNB-75, 48 h
[12] = read-out: pLC50 (the source's name) (converted)

SMILES: OCc1ccc(Cn2c3ccccc3c3oc(CO)cc32)o1
- Activity (A498 [1]): 37.5%
- Activity (Mus musculus): Non-toxic
- GI50 (SF-268): 97.7 µM
- CC50 (SF-268; [12]): > 100 µM
- TGI (SF-268; read-out: pTGI): > 100 µM
- Activity (A498 [2]): 18.09%
- IC50 (HL-60): > 50 µM
- Activity (A498 [3]): 10.64%
- Activity (A498 [4]): 20.3%
- GI50 (TK-10): 0.537 µM
- CC50 (TK-10; [12]): > 100 µM
- TGI (TK-10; read-out: pTGI (converted)): 3.24 µM
- GI50 (SR): 89.1 µM
- CC50 (SR; [12]): > 100 µM
- TGI (SR; read-out: pTGI): > 100 µM
- GI50 (HCT-116): 0.912 µM
- CC50 (HCT-116; [12]): > 100 µM
- TGI (HCT-116; read-out: pTGI): > 100 µM
- IC50 [5]: > 50 µM
- Activity (A498 [6]): 39.5%
- GI50 (Hs-578T): > 100 µM
- CC50 (Hs-578T; [12]): > 100 µM
- TGI (Hs-578T; read-out: pTGI): > 100 µM
- GI50 (RXF 393): 75.9 µM
- CC50 (RXF 393; [12]): > 100 µM
- TGI (RXF 393; read-out: pTGI): > 100 µM
- Activity (A498 [7]): 19.4%
- GI50 (NCI-H522): 39.8 µM
- CC50 (NCI-H522; [12]): > 100 µM
- TGI (NCI-H522; read-out: pTGI): > 100 µM
- GI50 (HCC 2998): > 100 µM
- CC50 (HCC 2998; [12]): > 100 µM
- TGI (HCC 2998; read-out: pTGI): > 100 µM
- Activity (A498 [8]): 21.2%
- GI50 (Malme-3M): > 100 µM
- CC50 (Malme-3M; [12]): > 100 µM
- TGI (Malme-3M; read-out: pTGI): > 100 µM
- IC50 (Detroit 551): > 50 µM
- GI50 (DU-145): > 100 µM
- CC50 (DU-145; [12]): > 100 µM
- TGI (DU-145; read-out: pTGI): > 100 µM
- Activity (A498 [9]): Active
- Activity (A498 [10]): Active
- GI50 (MOLT-4): 77.6 µM
- CC50 (MOLT-4; [12]): > 100 µM
- TGI (MOLT-4; read-out: pTGI): > 100 µM
- Activity (A498 [11]): Active
- GI50 (HL-60(TB)): > 100 µM
- CC50 (HL-60(TB); [12]): > 100 µM
- TGI (HL-60(TB); read-out: pTGI): > 100 µM
- GI50 (BT-549): 3.89 µM
- CC50 (BT-549; [12]): > 100 µM
- TGI (BT-549; read-out: pTGI (converted)): 61.7 µM
- GI50 (SNB-75): 46.8 µM
- CC50 (SNB-75; [12]): > 100 µM
- TGI (SNB-75; read-out: pTGI): > 100 µM
